Results taken from ChEMBL document CHEMBL1152488, “Synthesis and evaluation of pyrido[1,2-a]pyrimidines as inhibitors of nitric oxide synthases” (Eur J Med Chem, 2009).

How the values were obtained:
[1] = target: T1, Nitric oxide synthase 3 (Homo sapiens) (UniProt P29474); assay: Inhibition of human eNOS assessed as residual activity at 100 uM by Griess assay relative to control
T1 sequence (whole entry): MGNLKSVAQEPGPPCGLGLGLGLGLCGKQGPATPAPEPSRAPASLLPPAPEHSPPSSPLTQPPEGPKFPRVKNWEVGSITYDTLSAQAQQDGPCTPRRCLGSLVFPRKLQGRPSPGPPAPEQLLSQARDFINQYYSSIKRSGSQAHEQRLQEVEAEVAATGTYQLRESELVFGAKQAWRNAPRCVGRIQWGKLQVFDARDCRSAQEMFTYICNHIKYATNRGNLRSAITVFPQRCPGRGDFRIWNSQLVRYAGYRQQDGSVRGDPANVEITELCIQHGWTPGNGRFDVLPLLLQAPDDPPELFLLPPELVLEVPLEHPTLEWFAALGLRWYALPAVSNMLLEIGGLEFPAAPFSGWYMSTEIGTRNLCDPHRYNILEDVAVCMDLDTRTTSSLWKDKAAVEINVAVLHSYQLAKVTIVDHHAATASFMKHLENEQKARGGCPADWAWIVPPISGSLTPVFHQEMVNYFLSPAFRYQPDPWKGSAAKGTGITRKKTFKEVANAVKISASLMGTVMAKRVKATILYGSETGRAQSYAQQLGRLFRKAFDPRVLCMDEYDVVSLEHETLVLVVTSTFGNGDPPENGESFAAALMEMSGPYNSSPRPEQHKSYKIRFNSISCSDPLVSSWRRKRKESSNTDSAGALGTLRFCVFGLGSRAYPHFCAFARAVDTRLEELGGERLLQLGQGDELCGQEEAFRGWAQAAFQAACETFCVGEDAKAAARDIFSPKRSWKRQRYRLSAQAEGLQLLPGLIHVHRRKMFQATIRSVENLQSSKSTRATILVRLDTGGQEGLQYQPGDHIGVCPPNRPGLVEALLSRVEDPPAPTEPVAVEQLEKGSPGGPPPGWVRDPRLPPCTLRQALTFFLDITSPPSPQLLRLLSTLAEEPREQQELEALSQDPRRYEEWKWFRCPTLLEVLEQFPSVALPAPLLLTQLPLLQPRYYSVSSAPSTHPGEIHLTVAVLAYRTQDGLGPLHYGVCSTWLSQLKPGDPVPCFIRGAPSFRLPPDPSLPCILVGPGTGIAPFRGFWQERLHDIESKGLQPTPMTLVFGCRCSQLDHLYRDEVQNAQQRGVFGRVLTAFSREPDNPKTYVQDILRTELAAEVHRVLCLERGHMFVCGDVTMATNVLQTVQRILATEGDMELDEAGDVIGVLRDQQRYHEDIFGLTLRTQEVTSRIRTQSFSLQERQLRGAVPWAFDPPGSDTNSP
Outline: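 Human eNOS expressed in Pichia pastoris. Incubated 20 min at 37 °C in triethanolamine pH 7.5 with 0.5 mM Ca2+, CaM, H4B 10 µM, FAD/FMN 5 µM, NADPH 0.5 mM, L-arginine 1 mM and compound at 100 µM final. Nitrite read by Griess (543 nm) after LDH/pyruvate NADPH removal; % of 1% DMSO control from 5 experiments.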

[2] = target: Nitric oxide synthase, inducible (Homo sapiens) (UniProt P35228); assay: Inhibition of human iNOS expressed in insect Sf9 cells assessed as residual activity at 100 uM by Griess assay relative to control
Nitric oxide synthase, inducible (Homo sapiens), sequence (P35228 whole entry): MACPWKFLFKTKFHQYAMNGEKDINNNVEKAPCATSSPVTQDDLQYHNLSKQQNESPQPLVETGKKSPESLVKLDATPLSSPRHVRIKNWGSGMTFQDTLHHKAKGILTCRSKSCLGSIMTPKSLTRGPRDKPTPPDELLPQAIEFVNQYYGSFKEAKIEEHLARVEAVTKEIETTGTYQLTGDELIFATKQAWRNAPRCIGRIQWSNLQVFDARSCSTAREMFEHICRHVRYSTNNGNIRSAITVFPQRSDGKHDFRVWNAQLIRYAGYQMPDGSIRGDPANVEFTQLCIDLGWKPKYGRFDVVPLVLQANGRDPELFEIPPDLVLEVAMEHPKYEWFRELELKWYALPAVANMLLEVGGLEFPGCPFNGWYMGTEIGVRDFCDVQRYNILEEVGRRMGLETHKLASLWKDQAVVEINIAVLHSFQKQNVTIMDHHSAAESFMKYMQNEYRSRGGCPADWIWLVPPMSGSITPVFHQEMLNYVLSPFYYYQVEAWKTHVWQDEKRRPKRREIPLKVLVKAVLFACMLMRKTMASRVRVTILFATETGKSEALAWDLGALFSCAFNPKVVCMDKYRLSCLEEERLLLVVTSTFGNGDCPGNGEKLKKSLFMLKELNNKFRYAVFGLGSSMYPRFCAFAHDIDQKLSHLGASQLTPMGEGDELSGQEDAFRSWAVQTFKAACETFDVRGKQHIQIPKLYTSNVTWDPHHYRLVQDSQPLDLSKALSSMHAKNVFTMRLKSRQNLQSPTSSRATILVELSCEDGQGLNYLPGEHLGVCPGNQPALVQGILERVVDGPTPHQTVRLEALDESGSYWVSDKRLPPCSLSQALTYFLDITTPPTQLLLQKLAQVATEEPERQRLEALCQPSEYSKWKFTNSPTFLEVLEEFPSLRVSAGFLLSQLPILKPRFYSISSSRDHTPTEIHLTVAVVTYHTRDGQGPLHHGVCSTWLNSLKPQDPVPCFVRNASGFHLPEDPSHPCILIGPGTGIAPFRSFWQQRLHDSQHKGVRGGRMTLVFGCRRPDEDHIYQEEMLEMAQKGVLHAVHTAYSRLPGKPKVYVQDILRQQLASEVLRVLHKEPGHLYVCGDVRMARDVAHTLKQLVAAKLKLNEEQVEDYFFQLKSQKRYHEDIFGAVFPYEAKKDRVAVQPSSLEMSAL
Outline: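 Human iNOS made in Sf9 cells, incubated at 37 °C for 20 min in 50 mM triethanolamine pH 7.5 with 1 mM Mg2+, FAD/FMN 5 µM each, 0.5 mM NADPH, 10 µM H4B, CaM and 1 mM L-arginine. Compound 100 µM final. NADPH cleared with lactate dehydrogenase/pyruvate before Griess reaction (543 nm). Residual activity relative to 1% DMSO control; mean of 5 experiments.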

[3] = target: T2, Nitric oxide synthase, inducible (Mus musculus) (UniProt P29477); assay: Inhibition of mouse recombinant iNOS expressed in Escherichia coli assessed as conversion of [gamma-14C]L-arginine to [14C]L-citrulline at 100 uM by radioactive assay relative to control; design: scale not given: the % may be the effect or the level left
T2 sequence (whole entry): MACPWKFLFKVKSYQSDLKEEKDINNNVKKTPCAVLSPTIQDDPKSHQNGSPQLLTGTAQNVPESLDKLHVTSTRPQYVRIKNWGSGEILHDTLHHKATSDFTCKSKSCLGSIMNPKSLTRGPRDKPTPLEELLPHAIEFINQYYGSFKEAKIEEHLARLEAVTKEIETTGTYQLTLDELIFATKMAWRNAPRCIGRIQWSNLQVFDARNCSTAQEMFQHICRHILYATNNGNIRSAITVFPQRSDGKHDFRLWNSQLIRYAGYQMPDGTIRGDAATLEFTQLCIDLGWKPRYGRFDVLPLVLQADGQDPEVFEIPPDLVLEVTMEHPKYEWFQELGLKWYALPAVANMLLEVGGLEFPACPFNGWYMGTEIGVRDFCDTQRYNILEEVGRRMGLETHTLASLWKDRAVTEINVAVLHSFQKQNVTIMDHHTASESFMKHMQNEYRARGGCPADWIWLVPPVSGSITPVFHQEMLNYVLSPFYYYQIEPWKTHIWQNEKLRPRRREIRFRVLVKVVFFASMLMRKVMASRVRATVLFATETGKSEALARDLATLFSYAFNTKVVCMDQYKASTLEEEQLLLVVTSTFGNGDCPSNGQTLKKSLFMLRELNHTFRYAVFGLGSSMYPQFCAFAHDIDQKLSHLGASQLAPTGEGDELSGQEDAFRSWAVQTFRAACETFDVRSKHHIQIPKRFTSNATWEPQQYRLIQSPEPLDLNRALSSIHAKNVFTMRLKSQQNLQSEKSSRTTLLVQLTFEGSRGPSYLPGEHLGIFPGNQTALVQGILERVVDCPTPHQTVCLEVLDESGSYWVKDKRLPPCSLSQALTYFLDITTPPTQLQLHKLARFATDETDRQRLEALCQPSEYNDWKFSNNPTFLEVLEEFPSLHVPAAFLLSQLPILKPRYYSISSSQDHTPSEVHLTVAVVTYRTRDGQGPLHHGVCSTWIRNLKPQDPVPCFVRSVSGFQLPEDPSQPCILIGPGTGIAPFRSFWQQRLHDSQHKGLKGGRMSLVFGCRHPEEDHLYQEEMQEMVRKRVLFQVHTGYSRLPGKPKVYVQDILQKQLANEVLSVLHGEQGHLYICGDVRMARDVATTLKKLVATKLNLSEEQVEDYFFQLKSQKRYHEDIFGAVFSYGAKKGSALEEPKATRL
Outline: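 Purified enzymes: rat nNOS from S. cerevisiae, murine iNOS and bovine eNOS from E. coli. Reaction 5 min at 37 °C in 50 mM Hepes pH 7.4 with DTT, 1 mM NADPH, H4B, FAD, FMN, [14C]L-arginine (2.5 µM L-arginine) and 100 µM compound in 1% DMSO. nNOS/eNOS also got 1 mM CaCl2 and CaM, which iNOS lacked. [14C]citrulline isolated on Dowex and counted by scintillation; % of DMSO control, n=3.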

RAW264.7 = assay: Cytotoxicity against mouse RAW264.7 cells at 100 uM; assay type: cell-based; conditions: raw264.7, 100 µM

## CCSC(=N)N
[1]
  Activity: 37%
[2]
  Activity: 6%

## CC(=N)NCc1cccc(CN)c1
[1]
  Activity: 105%
[2]
  Activity: 5%

## COc1ccc(C(=O)C2CN=C3C=CC=C(C)N3C2)cc1OC.[O-][Cl+3]([O-])([O-])O (configuration not stated)
[3]
  Activity: 91%
RAW264.7
  Activity: Non-toxic

## COc1ccc2cc(C(=O)C3CN=C4C=C(C)C=CN4C3)ccc2c1 (configuration not stated)
[1]
  Activity: 98%
[2]
  Activity: 88%

## CCCNC(=N)NCCC[C@H](N)C(=O)O
[1]
  Activity: 96%
[2]
  Activity: 95%

## CC1=CC2=NCC(C(=O)c3ccc(-c4ccc(C#N)cc4)cc3)CN2C=C1.Cl (configuration not stated)
[1]
  Activity: 55%
[3]
  Activity: 18%
RAW264.7
  Activity: Non-toxic
[2]
  Activity: 55%

## CC1=CC=CC2=NCC(C(=O)c3ccc(F)cc3)CN12.[O-][Cl+3]([O-])([O-])O (configuration not stated)
[1]
  Activity: 77%
[3]
  Activity: 66%
RAW264.7
  Activity: Non-toxic
[2]
  Activity: 88%

## CC1=CC2=NCC(C(=O)c3ccc(-c4ccc(Br)cc4)cc3)CN2C(C)=C1 (configuration not stated)
[1]
  Activity: 15%
[3]
  Activity: 35%
[2]
  Activity: 89%

## O=C(c1ccc(Br)cc1)C1CN=C2C=CC=CN2C1 (configuration not stated)
[1]
  Activity: 85%
[2]
  Activity: 110%

## CC1=CC2=NCC(C(=O)c3ccc(-c4ccccc4)cc3)CN2C=C1 (configuration not stated)
[1]
  Activity: 8%
[2]
  Activity: 17%

## CC1=CC2=NCC(C(=O)c3ccccc3)CN2C=C1 (configuration not stated)
[1]
  Activity: 72%
[2]
  Activity: 63%

## COc1ccc(C(=O)C2CN=C3C=C(C)C=CN3C2)cc1F.[O-][Cl+3]([O-])([O-])O (configuration not stated)
[1]
  Activity: 84%
[3]
  Activity: 45%
RAW264.7
  Activity: Non-toxic
[2]
  Activity: 102%

## CC1=CC2=NCC(C(=O)c3ccc(OCc4ccc(Br)cc4)cc3)CN2C=C1.Cl (configuration not stated)
[1]
  Activity: 16%
[3]
  Activity: 62%
RAW264.7
  Activity: Non-toxic
[2]
  Activity: 83%

## CC1=CC2=NCC(C(=O)c3ccc(OCc4ccc(Cl)cc4)cc3)CN2C=C1.[O-][Cl+3]([O-])([O-])O (configuration not stated)
[1]
  Activity: 8%
[3]
  Activity: 25%
RAW264.7
  Activity: Non-toxic
[2]
  Activity: 94%

## N=C(NCCC[C@H](N)C(=O)O)N[N+](=O)[O-]
[1]
  Activity: 25%
[3]
  Activity: 15%
[2]
  Activity: 48%

## CC1=CC2=NCC(C(=O)c3ccc(Br)cc3)CN2C=C1 (configuration not stated)
[1]
  Activity: 73%
[2]
  Activity: 69%

## CC1=CC=CC2=NCC(C(=O)c3ccc4ccccc4c3)CN12 (configuration not stated)
[1]
  Activity: 75%
[2]
  Activity: 89%

## CC1=CC2=NCC(C(=O)c3ccc4ccccc4c3)CN2C=C1 (configuration not stated)
[1]
  Activity: 60%
[2]
  Activity: 47%

## O=C(c1ccc(Cl)c(Cl)c1)C1CN=C2C=CC=CN2C1.[O-][Cl+3]([O-])([O-])O (configuration not stated)
[1]
  Activity: 89%
[3]
  Activity: 85%
RAW264.7
  Activity: Non-toxic
[2]
  Activity: 105%

## CC1=CC=CC2=NCC(C(=O)c3ccc(C)cc3)CN12.[O-][Cl+3]([O-])([O-])O (configuration not stated)
[3]
  Activity: 66%
RAW264.7
  Activity: Non-toxic

## O=C(c1ccc2ccccc2c1)C1CN=C2C=CC=CN2C1 (configuration not stated)
[1]
  Activity: 60%
[2]
  Activity: 93%

## CC1=CC2=NCC(C(=O)c3ccc(F)cc3)CN2C=C1 (configuration not stated)
[1]
  Activity: 77%
[2]
  Activity: 78%

## CC1=CC2=NCC(C(=O)c3ccc(-c4ccc(Br)cc4)cc3)CN2C=C1.[O-][Cl+3]([O-])([O-])O (configuration not stated)
[1]
  Activity: 17%
[3]
  Activity: 19%
RAW264.7
  Activity: Non-toxic
[2]
  Activity: 120%

## CC1=CC2=NCC(C(=O)c3ccc(Cl)cc3)CN2C=C1 (configuration not stated)
[1]
  Activity: 7%
[2]
  Activity: 50%

## CC1=CC2=NCC(C(=O)c3ccc4cc(C)ccc4c3)CN2C(C)=C1.[O-][Cl+3]([O-])([O-])O (configuration not stated)
[1]
  Activity: 86%
[3]
  Activity: 28%
RAW264.7
  Activity: Non-toxic
[2]
  Activity: 83%

## CC1=CC=CC2=NCC(C(=O)c3ccc(Br)cc3)CN12 (configuration not stated)
[1]
  Activity: 86%
[2]
  Activity: 93%

## COc1ccc(-c2ccc(C(=O)C3CN=C4C=C(C)C=CN4C3)cc2)cc1.Cl (configuration not stated)
[1]
  Activity: 57%
[3]
  Activity: 13%
RAW264.7
  Activity: Non-toxic
[2]
  Activity: 49%

## CC1=CC2=NCC(C(=O)c3ccc(OCc4ccc(C#N)cc4)cc3)CN2C=C1.[O-][Cl+3]([O-])([O-])O (configuration not stated)
[1]
  Activity: 78%
[3]
  Activity: 30%
RAW264.7
  Activity: Non-toxic
[2]
  Activity: 105%

## CC1=CC2=NCC(C(=O)c3ccc4cc(C)ccc4c3)CN2C=C1.[O-][Cl+3]([O-])([O-])O (configuration not stated)
[1]
  Activity: 11%
[3]
  Activity: 13%
RAW264.7
  Activity: Non-toxic
[2]
  Activity: 103%
